From PMC7578760 (iScience, 2020) come the findings set out here.

The structures appear in SMILES notation.

Experiment [1] relates to DUSP6. Put plainly: Western blot of DUSP6 expression in 1205Lu melanoma cells. The format is cell-based. Conditions: 1205Lu (BRAF^V600E), 2 μM PLX4032, 0, 6, 24 h.
For another experiment, the system named is ERK signaling. Put plainly: Block of ERK signaling in MCF7 cells. The format is cell-based, human.
In experiment [2] the test system is DUSP6. The experiment can be described thus: Western blot of DUSP6 expression in 293T / 293T^CIC cells. Conditions: parental 293T, 10 ng/mL FGF, various times; SCH772984 10 μM. The format is cell-based, human. In short, it runs like this:
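Parental and CIC-knockout 293T cells grown in high-glucose DMEM with 10% FBS and penicillin-streptomycin. Cells stimulated with 10 ng/mL FGF for various times, with or without 10 uM ERK inhibitor, then lysed. DUSP6 detected by western blot.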

A further experiment has as its system ERK1/2. Put plainly: Western blot of activated ERK1/2 in 293T^CIC cells. It counts as cell-based, human. The conditions noted are these: 10 μM, 4 h.

`CCCS(=O)(=O)Nc1ccc(F)c(C(=O)c2c[nH]c3ncc(-c4ccc(Cl)cc4)cc23)c1F` [PLX4032]: the DUSP6 expression entry in the experiment with DUSP6 [1] is given as “time-dependent decrease of DUSP6 expression”.
Consider `O=C(Nc1ccc2[nH]nc(-c3ccncc3)c2c1)[C@@H]1CCN(CC(=O)N2CCN(c3ccc(-c4ncccn4)cc3)CC2)C1` [SCH772984], for which the “effectiveness to block ERK signaling” value in the experiment on ERK signaling is “not effective to block the ERK signaling in MCF7 cells”. Moreover, in the experiment with DUSP6 [2], the DUSP6 expression result was “drop”.
Consider `CN1CCN(c2ccc(-c3ccncc3-c3cc(F)c(O)c(F)c3)cc2)CC1` [LJH685], for which the “levels of activated ERK1/2” value in the experiment with ERK1/2 is “did not reduce the levels of activated ERK1/2”.
